Key:
Renin [1] = target: T1, Renin (Homo sapiens, UniProt P00797); experiment: Inhibition of human recombinant renin in PBS buffer at pH 7.4
T1 sequence (P00797 whole entry): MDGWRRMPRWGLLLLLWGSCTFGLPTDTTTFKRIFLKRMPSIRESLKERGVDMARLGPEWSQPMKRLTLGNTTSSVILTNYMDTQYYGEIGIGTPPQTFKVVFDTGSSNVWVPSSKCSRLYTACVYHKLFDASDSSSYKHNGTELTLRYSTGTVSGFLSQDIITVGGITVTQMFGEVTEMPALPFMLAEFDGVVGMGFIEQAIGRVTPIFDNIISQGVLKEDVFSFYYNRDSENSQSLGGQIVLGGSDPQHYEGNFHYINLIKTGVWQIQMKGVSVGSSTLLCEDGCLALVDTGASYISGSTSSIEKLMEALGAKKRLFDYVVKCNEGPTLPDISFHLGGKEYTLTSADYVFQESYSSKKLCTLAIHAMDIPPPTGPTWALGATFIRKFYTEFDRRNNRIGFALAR
Summary of the method: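 Recombinant human renin (3 pg/µL) in PBS with 1 mM EDTA, 0.1% BSA, pH 7.4, with human tetradecapeptide (1-14) substrate and hydroxyquinoline sulfate. Compounds diluted in DMSO; incubation 3 h at 37 °C. Angl accumulation measured; percent inhibition at each concentration, IC50 from curve fit. Average of at least two replicates.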

Renin [2] = target: T1, Renin; experiment: Inhibition of human recombinant renin in human citreated-plasma
Summary of the method: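 Pooled human citrate plasma supplemented with recombinant human renin (150 pg/mL final). Compounds in DMSO at various concentrations added to plasma mixed with trapping anti-Angl antibody (final antiserum dilution 1:50,000) in Tris/EDTA, pH 7.2; incubation 2 h at 37 °C. Angl accumulation read by immunoassay; IC50 from curve fit. Average of at least two replicates.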

[3] = AUC in Beagle dog at 3 mg/kg, po; assay type: ADME, organism-based, Canis lupus familiaris; parameters: dose 3 mg/kg, route oral; details: plasma
[4] = Clearance in Sprague-Dawley rat at 30 mg/kg, po and 5 mg/kg, iv; assay type: ADME, organism-based; details: in vivo
[5] = Oral bioavailability in Beagle dog at 3 mg/kg; assay type: ADME, organism-based, Canis lupus familiaris; details: in vivo
[6] = AUC in Sprague-Dawley rat at 30 mg/kg, po; assay type: ADME, organism-based; parameters: dose 30 mg/kg, route oral; details: plasma
Rattus norvegicus = experiment: Antihypertensive activity in telemetered double-transgenic rat assessed as decrease in blood pressure at 3 mg/kg, po after 2 days; assay type: functional
Summary of the method: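 Telemetered double-transgenic rats (n = 8) dosed orally at 3 mpk. Blood pressure monitored by telemetry; maximum fall in mm Hg and duration of action recorded.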

[7] = Oral bioavailability in Sprague-Dawley rat at 30 mg/kg; assay type: ADME, organism-based; details: in vivo
[8] = Volume of distribution at steady state in Beagle dog at 3 mg/kg, po and 1 mg/kg, iv; assay type: ADME, organism-based, Canis lupus familiaris; details: in vivo, read-out: Vdss
[9] = Clearance in Beagle dog at 3 mg/kg, po and 1 mg/kg, iv; assay type: ADME, organism-based, Canis lupus familiaris; details: in vivo
Canis familiaris = experiment: Antihypertensive activity in Beagle assessed as prolongation of CV intervals at 12 uM, iv after 2 days; assay type: functional, Canis lupus familiaris
Summary of the method: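 Beagle dogs given compound intravenously up to 12 µM plasma exposure. QTc, PR and QRS intervals monitored for prolongation.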

[10] = Volume of distribution at steady state in Sprague-Dawley rat at 30 mg/kg, po and 5 mg/kg, iv; assay type: ADME, organism-based; details: in vivo, read-out: Vdss
Cytochrome P450 3A4 = Cytochrome P450 3A4 (Homo sapiens, UniProt P08684); experiment: Inhibition of CYP3A4 after 30 mins; assay type: ADME
[11] = Half life in Beagle dog at 3 mg/kg, po and 1 mg/kg, iv; assay type: ADME, organism-based, Canis lupus familiaris; details: in vivo
[12] = Half life in Sprague-Dawley rat at 30 mg/kg, po and 5 mg/kg, iv; assay type: ADME, organism-based; details: in vivo

Cytochrome P450 3A4, sequence (P08684 whole entry): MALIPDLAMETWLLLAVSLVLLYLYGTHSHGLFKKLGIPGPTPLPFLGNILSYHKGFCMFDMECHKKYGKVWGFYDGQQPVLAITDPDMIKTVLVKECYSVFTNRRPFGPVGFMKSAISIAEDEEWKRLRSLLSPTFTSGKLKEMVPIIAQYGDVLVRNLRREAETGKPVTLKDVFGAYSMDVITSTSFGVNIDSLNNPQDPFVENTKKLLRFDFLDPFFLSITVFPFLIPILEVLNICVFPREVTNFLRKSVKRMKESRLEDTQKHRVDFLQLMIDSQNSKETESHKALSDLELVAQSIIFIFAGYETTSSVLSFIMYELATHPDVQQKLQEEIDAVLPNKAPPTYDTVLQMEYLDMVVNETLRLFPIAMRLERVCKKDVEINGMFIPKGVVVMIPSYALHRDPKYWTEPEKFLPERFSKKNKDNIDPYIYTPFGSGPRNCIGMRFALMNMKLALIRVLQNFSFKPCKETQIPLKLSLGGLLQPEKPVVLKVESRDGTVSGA

| IC50 (Renin [1]) [nM] | IC50 (Renin [2]) [nM] | Structure (SMILES) | also measured |
| --- | --- | --- | --- |
| 260 | – | O=C(C(CNCc1ccccc1)Cc1ccc(CCCOc2c(F)ccc(F)c2Cl)cc1)N(Cc1cccc(Cl)c1Cl)C1CC1 (stereo unspecified) | – |
| 1.9 | 350 | CNCC(Cc1ccc(CCCOc2c(F)ccc(F)c2Cl)cc1)C(=O)N(Cc1cccc(Cl)c1Cl)C1CC1 (stereo unspecified) | – |
| 210 | – | CC(CN)(Cc1ccc(CCCOc2c(F)ccc(F)c2Cl)cc1)C(=O)N(Cc1cccc(Cl)c1Cl)C1CC1 (stereo unspecified) | – |
| 0.4 | 29 | Cc1cc(Cl)c(OCCCc2ccc(CC(CN)C(=O)N(Cc3cccc(Cl)c3Cl)C3CC3)cc2)c(Cl)c1 (stereo unspecified) | – |
| 0.19 | – | COCCc1ccc(Cl)c(CN(C(=O)C(CN)Cc2ccc(CCCOc3c(Cl)cc(C)cc3Cl)cc2)C2CC2)c1 (stereo unspecified) | – |
| 0.27 | 10 | Cc1cc(Cl)c(OCCCc2ccc(CC(CN)C(=O)N(Cc3cc(CCC#N)ccc3Cl)C3CC3)cc2)c(Cl)c1 (stereo unspecified) | – |
| 0.09 | 6.4 | Cc1cc(Cl)c(OCCCc2ccc(CC(CN)C(=O)N(Cc3cc(CCCO)ccc3Cl)C3CC3)cc2)c(Cl)c1 (stereo unspecified) | – |
| 650 | – | NCCC(CC(=O)N(Cc1cccc(Cl)c1Cl)C1CC1)c1ccc(CCCOc2c(F)ccc(F)c2Cl)cc1 (stereo unspecified) | – |
| 0.09 | 2.4 | COCCCc1ccc(Cl)c(CN(C(=O)[C@H](CN)Cc2ccc(CCCOc3c(Cl)cc(C)cc3Cl)cc2)C2CC2)c1 | AUC [3]: 1.3 µM·h; clearance [4]: 2.1 L/h/kg; bioavailability [5]: 32%; AUC [6]: 8.3 µM·h; Activity (Rattus norvegicus): 27 mmHg; bioavailability [7]: 41%; Vd [8]: 8.4 L/kg; clearance [9]: 0.96 L/h/kg; Activity (Canis familiaris): <5%; Vd [10]: 12 L/kg; IC50 (Cytochrome P450 3A4): 130 nM; half-life [11]: 17 h; half-life [12]: 6 h |
| 0.21 | – | COCCOc1ccc(Cl)c(CN(C(=O)C(CN)Cc2ccc(CCCOc3c(Cl)cc(C)cc3Cl)cc2)C2CC2)c1 (stereo unspecified) | – |
| 2.9 | 250 | CC(=O)N(C)Cc1ccc(Cl)c(CN(C(=O)C(CN)Cc2ccc(CCCOc3c(Cl)cc(C)cc3Cl)cc2)C2CC2)c1 (stereo unspecified) | – |
| 1.5 | 103 | Cc1cc(Cl)c(OCCCc2ccc(CC(CN)C(=O)N(Cc3cc(CCCN(C)C)ccc3Cl)C3CC3)cc2)c(Cl)c1 (stereo unspecified) | – |
| 0.26 | 31 | COCCCc1cc(Cl)c(Cl)c(CN(C(=O)C(CN)Cc2ccc(CCCOc3c(Cl)cc(C)cc3Cl)cc2)C2CC2)c1 (stereo unspecified) | – |
| 0.11 | 4.6 | Cc1cc(Cl)c(OCCCc2ccc(C[C@@H](CN)C(=O)N(Cc3cc(CCCC#N)ccc3Cl)C3CC3)cc2)c(Cl)c1 | – |
| 0.19 | 2.2 | COCCCc1cc(CN(C(=O)C(CN)Cc2ccc(CCCOc3c(Cl)cc(C)cc3Cl)cc2)C2CC2)c(Cl)cn1 (stereo unspecified) | – |
| 0.3 | 1.8 | COCCCc1cc(CN(C(=O)C(CN)Cc2ccc(CCCOc3c(Cl)cc(C)cc3Cl)cc2)C2CC2)c(Cl)c[n+]1[O-] (stereo unspecified) | – |
| – | – | COCCCc1cc(CN(C(=O)[C@@H](CN)Cc2ccc(CCCOc3c(Cl)cc(C)cc3Cl)cc2)C2CC2)cc(OCCOC)c1 | AUC [3]: 0.7 µM·h; clearance [4]: 0.78 L/h/kg; bioavailability [5]: 36%; AUC [6]: 27.5 µM·h; Activity (Rattus norvegicus): 35 mmHg; bioavailability [7]: 48%; Vd [8]: 15 L/kg; clearance [9]: 2.1 L/h/kg; Vd [10]: 3.6 L/kg; IC50 (Cytochrome P450 3A4): 1300 nM; half-life [11]: 7.5 h; half-life [12]: 4 h |
| 0.79 | 21 | NCC(Cc1ccc(CCCOc2c(F)ccc(F)c2Cl)cc1)C(=O)N(Cc1cccc(Cl)c1Cl)C1CC1 (racemic) | – |
| 0.26 | 5.8 | COCCCc1ccc(Cl)c(CN(C(=O)C(CN)Cc2ccc(CCCOc3c(Cl)cc(C)cc3Cl)cc2)C2CC2)c1 (racemic) | – |
